pIC50, pKi: −log10 of the molar value.

In test [1] the target is T1, Adenosine receptor A1 (Homo sapiens) (UniProt P30542).
T1 sequence (whole entry): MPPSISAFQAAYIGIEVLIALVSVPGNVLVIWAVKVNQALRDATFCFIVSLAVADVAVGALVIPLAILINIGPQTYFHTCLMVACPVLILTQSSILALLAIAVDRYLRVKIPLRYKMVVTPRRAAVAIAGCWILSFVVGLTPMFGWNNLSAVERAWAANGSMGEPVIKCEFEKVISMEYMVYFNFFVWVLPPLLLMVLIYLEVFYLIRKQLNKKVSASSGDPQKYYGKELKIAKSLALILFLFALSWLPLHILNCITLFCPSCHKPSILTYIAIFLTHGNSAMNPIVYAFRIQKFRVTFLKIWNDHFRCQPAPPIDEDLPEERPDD
Nature of the test: Displacement of [3H]DPCPX from human adenosine A1 receptor expressed in CHO cell membranes at 1 uM incubated for 120 mins by scintillation counting method. Put shortly:
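Membranes from hA1-CHO cells (50 μg protein/assay), pretreated with adenosine deaminase 2 IU/mL, 30 min at 37 °C. Incubated with 1 nM [3H]DPCPX in 50 mM Tris HCl pH 7.4 for 120 min at 25 °C. Nonspecific binding defined with 1 μM DPCPX. Test compounds at 1 μM, reported as percent inhibition. Separation by GF/B filtration; read by scintillation counting.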
A general note: Loss of bound radioactivity is the signal in a displacement assay; it reports binding, not function.

The target in test [2] is Adenosine receptor A2a (Homo sapiens) (UniProt P29274). Nature of the test: Displacement of [3H]ZM241385 from human adenosine A2A receptor expressed in CHO cell membranes at 1 uM incubated for 60 mins by scintillation counting method. Put shortly: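 Membranes from hA2A-CHO cells (50 μg protein/assay), deaminase-treated. Incubated with 1 nM [3H]ZM241385 in 50 mM Tris HCl, 10 mM MgCl2, pH 7.4 for 60 min at 4 °C. Nonspecific binding defined with 1 μM ZM241385. Test compounds at 1 μM, reported as percent inhibition. Filter separation; scintillation counting.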

The target of test [3] is T2, Adenosine receptor A3 (Homo sapiens, UniProt P0DMS8).
T2 sequence (P0DMS8 whole entry): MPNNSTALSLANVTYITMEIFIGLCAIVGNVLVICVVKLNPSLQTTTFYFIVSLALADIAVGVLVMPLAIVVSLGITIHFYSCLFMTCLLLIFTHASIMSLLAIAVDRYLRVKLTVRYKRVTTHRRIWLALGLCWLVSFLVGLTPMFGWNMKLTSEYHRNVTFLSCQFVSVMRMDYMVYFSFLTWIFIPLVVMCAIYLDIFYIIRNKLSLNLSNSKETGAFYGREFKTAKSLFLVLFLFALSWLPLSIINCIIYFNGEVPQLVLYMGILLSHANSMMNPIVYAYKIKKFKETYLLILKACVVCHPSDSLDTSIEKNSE
Briefly: Displacement of [125I]AB-MECA from human adenosine A3 receptor expressed in CHO cell membranes incubated for 120 mins by scintillation counting method. In short, it runs like this: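 Membranes from hA3-CHO cells (50 μg protein/assay), pretreated with 2 IU/mL adenosine deaminase. Incubated with 0.5 nM [125I]AB-MECA in 50 mM Tris HCl, 10 mM MgCl2, 1 mM EDTA, pH 7.4, with six to eight compound concentrations; percent inhibition taken at 1 μM. Ki from IC50 by Cheng–Prusoff, means of four assays in duplicate.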

Test [4] has as its target T3, Adenosine receptor A2b (Homo sapiens) (UniProt P29275).
T3 sequence (whole entry): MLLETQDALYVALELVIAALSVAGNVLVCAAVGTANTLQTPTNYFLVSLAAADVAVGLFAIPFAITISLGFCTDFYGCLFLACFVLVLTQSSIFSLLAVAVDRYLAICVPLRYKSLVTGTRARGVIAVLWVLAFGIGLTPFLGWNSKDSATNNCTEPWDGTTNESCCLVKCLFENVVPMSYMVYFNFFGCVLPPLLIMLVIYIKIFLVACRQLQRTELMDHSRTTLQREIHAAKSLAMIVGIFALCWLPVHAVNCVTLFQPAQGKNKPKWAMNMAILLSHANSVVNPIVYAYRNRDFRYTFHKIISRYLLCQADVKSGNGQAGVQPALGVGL
Briefly: Antagonist activity against human adenosine A2B receptor expressed in CHO cells assessed as inhibition of NECA-induced cAMP production at 1 uM by scintillation counting method. The format is functional, cell-based. In short, it runs like this: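 hA2B-transfected CHO cells (1 × 10⁶ cells/assay) in buffered saline-glucose medium with 2 IU/mL adenosine deaminase and Ro 20-1724, preincubated 10 min at 37 °C, stimulated with 200 nM NECA; test compounds at 1 μM, reported as percent inhibition. Stopped with cold 6% TCA, ether-extracted; cAMP measured by competition binding with [3H]cAMP and beef adrenal binding protein.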
A general note: cAMP levels reflect the balance of adenylyl cyclase and phosphodiesterase activity.

The target in test [5] is T2, Adenosine receptor A3. Nature of the test: Antagonist activity against human adenosine A3 receptor expressed in CHO cells assessed as blockade of Cl-IB-MECA-induced inhibition of forskolin-induced cAMP production by scintillation counting method. Format: functional, cell-based. Put shortly:
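hA3-transfected CHO cells (1 × 10⁶ cells/assay) in buffered medium pH 7.4 with 2 IU/mL adenosine deaminase and Ro 20-1724, preincubated 10 min at 37 °C; antagonists tested against 100 nM Cl-IB-MECA. Stopped with cold TCA; cAMP measured by [3H]cAMP competition binding with adrenal binding protein. IC50 from sigmoid nonlinear regression, mean of four experiments.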

Sequence of Adenosine receptor A2a (Homo sapiens) (P29274 whole entry): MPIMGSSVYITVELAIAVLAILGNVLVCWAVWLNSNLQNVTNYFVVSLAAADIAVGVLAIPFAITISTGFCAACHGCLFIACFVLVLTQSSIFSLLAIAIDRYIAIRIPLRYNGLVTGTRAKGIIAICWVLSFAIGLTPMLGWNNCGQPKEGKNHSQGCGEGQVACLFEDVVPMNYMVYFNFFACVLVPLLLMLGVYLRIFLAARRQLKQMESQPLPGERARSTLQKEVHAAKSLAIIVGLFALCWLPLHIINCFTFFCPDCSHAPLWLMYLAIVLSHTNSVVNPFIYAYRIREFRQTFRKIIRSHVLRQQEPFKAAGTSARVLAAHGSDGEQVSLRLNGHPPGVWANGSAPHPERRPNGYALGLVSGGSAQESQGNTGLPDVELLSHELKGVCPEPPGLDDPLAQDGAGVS

As usually defined, the inhibition is the relative decrease from the control value, in per cent. Broadly, the pKi is −log10 of the Ki, conventionally taken in molar units. Low readings indicate a high Ki, high ones a low Ki. For orientation: pIC50 means the negative decadic logarithm of the IC50, by convention in mol/L. `Cc1nc2sc(-c3ccccc3)nc2c(=O)[nH]1`: the inhibition in test [1] was 11%; in test [2], 1%; in test [4], 1%. At Adenosine receptor A3 [3], this molecule showed a pKi of 7.07. Also, on Adenosine receptor A3 [5], the pIC50 was 6.66.

As for `Cc1nc2sc(-c3ccc(Cl)cc3)nc2c(=O)[nH]1`, the inhibition in test [1], in test [2] and in test [4] was 1% throughout. This molecule gave a pKi at Adenosine receptor A3 [3] of 7.74. In addition, on Adenosine receptor A3 [5], the pIC50 was 7.38.

Values taken from ChEMBL document CHEMBL3414467, “Exploring the 7-oxo-thiazolo[5,4-d]pyrimidine core for the design of new human adenosine A3 receptor antagonists. Synthesis, molecular modeling studies and pharmacological evaluation” (Eur J Med Chem, 2015).
